Test system: MCF7
Test: Cytotoxicity against human MCF-7 breast cancer cell line.
Assay type: functional
Conditions: read-out: ED50 (the source's name)
Procedure, shortened: (§1)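 MTT colorimetric assay run in the Purdue Cell Culture Laboratory. Poorly water-soluble compounds were serially diluted in DMSO and added as 0.5 μL aliquots per well. Cells were incubated with compound for 6 days before MTT was added. […] The reported ED50 is the mean of two determinations.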

Row | Compound | EC50
1 | COc1ccc(/C=C\c2cc(OC)c(OCc3ccccc3)c(OC)c2)cc1 | 1920 nM
2 | COc1ccc(Cc2c3cc(OC)c(OC)c(OC)c3cc[n+]2C)cc1 | > 25000 nM
3 | COc1ccc(C(O)c2cc(OC)c(OC)c(OC)c2)cc1 (stereo not drawn) | 1900 nM
4 | COc1ccc(/C=C/c2cc(OC)c(OCc3ccccc3)c(OC)c2)cc1 | > 25000 nM
5 | CCOc1ccc(CCc2cc(OC)c(OC)c(OC)c2)cc1 | 190 nM
6 | COc1ccc(/C=C\c2cc(OC)c(OC(C)=O)c(OC)c2)cc1 | > 25000 nM
7 | COc1cc(/C=C/c2ccc(SC)cc2)cc(OC)c1OC | 59 nM
8 | COc1ccc(C(C#N)Cc2cc(OC)c(OC)c(OC)c2)cc1 (stereo not drawn) | 14300 nM
9 | COc1ccc(CC(C#N)c2cc(OC)c(OC)c(OC)c2)cc1 (stereo not drawn) | 1400 nM
10 | CCCOc1ccc(CCc2cc(OC)c(OC)c(OC)c2)cc1 | 3900 nM
11 | CCN(CC)CCOC(=O)/C(=C/c1ccc(OC)cc1)c1cc(OC)c(OC)c(OC)c1 | 2100 nM
12 | COc1ccc(/C=C\c2cc(OC)c(O[Si](C)(C)C(C)(C)C)c(OC)c2)cc1 | > 25000 nM
13 | CCOc1ccc(/C=C/c2cc(OC)c(OC)c(OC)c2)cc1 | 7500 nM
14 | CCOc1ccc(/C=C\c2cc(OC)c(OC)c(OC)c2)cc1 | 9600 nM
15 | COc1ccc(/C=C\c2cc(OC)c(OC)c(OC)c2)cc1O [COMBRETASTATIN A4] | 5.6 nM
16 | COc1cc(/C=C\c2ccc(C(C)C)cc2)cc(OC)c1OC | 1400 nM

Test system: MLM
Test: Cytotoxicity against human MLM melanoma cell line.
Assay type: functional
Conditions: read-out: ED50 (the source's name)
Procedure, shortened: as §1

Row | Compound | EC50
17 | COc1ccc(/C=C\c2cc(OC)c(OCc3ccccc3)c(OC)c2)cc1 | > 25000 nM
18 | COc1ccc(Cc2c3cc(OC)c(OC)c(OC)c3cc[n+]2C)cc1 | > 25000 nM
19 | COc1ccc(C(O)c2cc(OC)c(OC)c(OC)c2)cc1 (stereo not drawn) | 16800 nM
20 | COc1ccc(/C=C/c2cc(OC)c(OCc3ccccc3)c(OC)c2)cc1 | > 25000 nM
21 | COc1ccc(/C=C\c2cc(OC)c(OC)c(OC)c2)cc1 | 1600 nM
22 | CCOc1ccc(CCc2cc(OC)c(OC)c(OC)c2)cc1 | 270 nM
23 | COc1ccc(/C=C\c2cc(OC)c(OC(C)=O)c(OC)c2)cc1 | > 25000 nM
24 | COc1cc(/C=C/c2ccc(SC)cc2)cc(OC)c1OC | 7300 nM
25 | COc1ccc(C(C#N)Cc2cc(OC)c(OC)c(OC)c2)cc1 (stereo not drawn) | 21100 nM
26 | COc1ccc(CC(C#N)c2cc(OC)c(OC)c(OC)c2)cc1 (stereo not drawn) | 1600 nM
27 | CCCOc1ccc(CCc2cc(OC)c(OC)c(OC)c2)cc1 | 15000 nM
28 | CCN(CC)CCOC(=O)/C(=C/c1ccc(OC)cc1)c1cc(OC)c(OC)c(OC)c1 | > 25000 nM
29 | COc1ccc(/C=C\c2cc(OC)c(O[Si](C)(C)C(C)(C)C)c(OC)c2)cc1 | > 25000 nM
30 | COc1ccc(/C=C\c2cc(OC)c(OC)c(OC)c2)cc1O [COMBRETASTATIN A4] | 0.43 nM

Test system: SK-MEL-5
Test: Compound was evaluated for cytotoxicity against human SKMEL-5 melanoma cell line.
Assay type: functional
Conditions: read-out: ED50 (the source's name)
Procedure, shortened: as §1

Row | Compound | EC50
31 | COc1ccc(/C=C\c2cc(OC)c(OCc3ccccc3)c(OC)c2)cc1 | 610 nM
32 | COc1ccc(Cc2c3cc(OC)c(OC)c(OC)c3cc[n+]2C)cc1 | 2100 nM
33 | COc1ccc(C(O)c2cc(OC)c(OC)c(OC)c2)cc1 (stereo not drawn) | 1500 nM
34 | COc1ccc(/C=C/c2cc(OC)c(OCc3ccccc3)c(OC)c2)cc1 | > 25000 nM
35 | COc1ccc(/C=C\c2cc(OC)c(OC)c(OC)c2)cc1 | 2600 nM
36 | CCOc1ccc(CCc2cc(OC)c(OC)c(OC)c2)cc1 | 170 nM
37 | COc1ccc(/C=C\c2cc(OC)c(OC(C)=O)c(OC)c2)cc1 | 600 nM
38 | COc1cc(/C=C/c2ccc(SC)cc2)cc(OC)c1OC | 280 nM
39 | COc1ccc(C(C#N)Cc2cc(OC)c(OC)c(OC)c2)cc1 (stereo not drawn) | 6400 nM
40 | COc1ccc(CC(C#N)c2cc(OC)c(OC)c(OC)c2)cc1 (stereo not drawn) | 4100 nM
41 | CCCOc1ccc(CCc2cc(OC)c(OC)c(OC)c2)cc1 | 6700 nM
42 | CCN(CC)CCOC(=O)/C(=C/c1ccc(OC)cc1)c1cc(OC)c(OC)c(OC)c1 | 2700 nM
43 | COc1ccc(/C=C\c2cc(OC)c(O[Si](C)(C)C(C)(C)C)c(OC)c2)cc1 | > 25000 nM
44 | CCOc1ccc(/C=C/c2cc(OC)c(OC)c(OC)c2)cc1 | 1170 nM
45 | CCOc1ccc(/C=C\c2cc(OC)c(OC)c(OC)c2)cc1 | 2500 nM
46 | COc1ccc(/C=C\c2cc(OC)c(OC)c(OC)c2)cc1O [COMBRETASTATIN A4] | 0.14 nM

Test system: A549
Test: Compound was evaluated for cytotoxicity against human A-549 non-small cell lung cancer cell line.
Assay type: functional
Conditions: read-out: ED50 (the source's name)
Procedure, shortened: as §1

Row | Compound | EC50
47 | COc1ccc(/C=C\c2cc(OC)c(OCc3ccccc3)c(OC)c2)cc1 | 1040 nM
48 | COc1ccc(Cc2c3cc(OC)c(OC)c(OC)c3cc[n+]2C)cc1 | 19500 nM
49 | COc1ccc(C(O)c2cc(OC)c(OC)c(OC)c2)cc1 (stereo not drawn) | 1500 nM
50 | COc1ccc(/C=C/c2cc(OC)c(OCc3ccccc3)c(OC)c2)cc1 | > 25000 nM
51 | CCOc1ccc(CCc2cc(OC)c(OC)c(OC)c2)cc1 | 190 nM
52 | COc1ccc(/C=C\c2cc(OC)c(OC(C)=O)c(OC)c2)cc1 | 21500 nM
53 | COc1cc(/C=C/c2ccc(SC)cc2)cc(OC)c1OC | 470 nM
54 | COc1ccc(C(C#N)Cc2cc(OC)c(OC)c(OC)c2)cc1 (stereo not drawn) | 11500 nM
55 | COc1ccc(CC(C#N)c2cc(OC)c(OC)c(OC)c2)cc1 (stereo not drawn) | 9600 nM
56 | CCCOc1ccc(CCc2cc(OC)c(OC)c(OC)c2)cc1 | 7200 nM
57 | CCN(CC)CCOC(=O)/C(=C/c1ccc(OC)cc1)c1cc(OC)c(OC)c(OC)c1 | 1800 nM
58 | COc1ccc(/C=C\c2cc(OC)c(O[Si](C)(C)C(C)(C)C)c(OC)c2)cc1 | > 25000 nM
59 | CCOc1ccc(/C=C\c2cc(OC)c(OC)c(OC)c2)cc1 | 1600 nM
60 | COc1ccc(/C=C\c2cc(OC)c(OC)c(OC)c2)cc1O [COMBRETASTATIN A4] | 0.32 nM

Test system: HT-29
Test: Cytotoxicity against human HT-29 colon cell line.
Assay type: functional
Conditions: read-out: ED50 (the source's name)
Procedure, shortened: as §1

Row | Compound | EC50
61 | COc1ccc(/C=C\c2cc(OC)c(OCc3ccccc3)c(OC)c2)cc1 | 950 nM
62 | COc1ccc(Cc2c3cc(OC)c(OC)c(OC)c3cc[n+]2C)cc1 | 20500 nM
63 | COc1ccc(C(O)c2cc(OC)c(OC)c(OC)c2)cc1 (stereo not drawn) | 1200 nM
64 | COc1ccc(/C=C/c2cc(OC)c(OCc3ccccc3)c(OC)c2)cc1 | 17800 nM
65 | COc1ccc(/C=C\c2cc(OC)c(OC)c(OC)c2)cc1 | 2600 nM
66 | CCOc1ccc(CCc2cc(OC)c(OC)c(OC)c2)cc1 | 180 nM
67 | COc1ccc(/C=C\c2cc(OC)c(OC(C)=O)c(OC)c2)cc1 | 8700 nM
68 | COc1cc(/C=C/c2ccc(SC)cc2)cc(OC)c1OC | 83 nM
69 | COc1ccc(C(C#N)Cc2cc(OC)c(OC)c(OC)c2)cc1 (stereo not drawn) | 9400 nM
70 | COc1ccc(CC(C#N)c2cc(OC)c(OC)c(OC)c2)cc1 (stereo not drawn) | 7500 nM
71 | CCCOc1ccc(CCc2cc(OC)c(OC)c(OC)c2)cc1 | 6400 nM
72 | CCN(CC)CCOC(=O)/C(=C/c1ccc(OC)cc1)c1cc(OC)c(OC)c(OC)c1 | 2800 nM
73 | COc1ccc(/C=C\c2cc(OC)c(O[Si](C)(C)C(C)(C)C)c(OC)c2)cc1 | 9000 nM
74 | CCOc1ccc(/C=C/c2cc(OC)c(OC)c(OC)c2)cc1 | 1490 nM
75 | CCOc1ccc(/C=C\c2cc(OC)c(OC)c(OC)c2)cc1 | 1800 nM
76 | COc1ccc(/C=C\c2cc(OC)c(OC)c(OC)c2)cc1O [COMBRETASTATIN A4] | 10 nM
77 | COc1cc(/C=C\c2ccc(C(C)C)cc2)cc(OC)c1OC | 2400 nM

Species: Bos taurus
Test: Inhibition of tubulin polymerization
Assay type: functional
Conditions: not given
Procedure, shortened: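 Bovine brain tubulin, purified to electrophoretic homogeneity, was preincubated at 37 °C with a range of compound concentrations and then chilled on ice. GTP was added and polymerization followed at 37 °C by turbidity at 350 nm. Extent was read at 20 min against two controls per experiment, and IC50 was determined graphically. Actives were run in ≥3 independent assays, inactives (IC50 > 40 μM) in ≥2.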

Row | Compound | IC50
78 | COc1ccc(/C=C\c2cc(OC)c(OCc3ccccc3)c(OC)c2)cc1 | > 40000 nM
79 | COc1ccc(/C=C/c2cc(OC)c(OCc3ccccc3)c(OC)c2)cc1 | > 40000 nM
80 | COc1ccc(/C=C\c2cc(OC)c(OC)c(OC)c2)cc1 | 2500 nM
81 | CCOc1ccc(CCc2cc(OC)c(OC)c(OC)c2)cc1 | 10000 nM
82 | COc1ccc(/C=C\c2cc(OC)c(O[Si](C)(C)C(C)(C)C)c(OC)c2)cc1 | > 40000 nM
83 | CCOc1ccc(/C=C/c2cc(OC)c(OC)c(OC)c2)cc1 | > 40000 nM
84 | CCOc1ccc(/C=C\c2cc(OC)c(OC)c(OC)c2)cc1 | 2700 nM
85 | COc1cc(/C=C\c2ccc(C(C)C)cc2)cc(OC)c1OC | 12000 nM

Second part, the molecule after the results:

Row | IC50 | Compound
86 | > 40000 nM | COc1ccc(Cc2c3cc(OC)c(OC)c(OC)c3cc[n+]2C)cc1
87 | > 40000 nM | COc1ccc(C(O)c2cc(OC)c(OC)c(OC)c2)cc1 (stereo not drawn)
88 | 24000 nM | COc1ccc(/C=C\c2cc(OC)c(OC(C)=O)c(OC)c2)cc1
89 | > 40000 nM | COc1cc(/C=C/c2ccc(SC)cc2)cc(OC)c1OC
90 | > 40000 nM | COc1ccc(C(C#N)Cc2cc(OC)c(OC)c(OC)c2)cc1 (stereo not drawn)
91 | 11000 nM | COc1ccc(CC(C#N)c2cc(OC)c(OC)c(OC)c2)cc1 (stereo not drawn)
92 | > 40000 nM | CCCOc1ccc(CCc2cc(OC)c(OC)c(OC)c2)cc1
93 | > 40000 nM | CCN(CC)CCOC(=O)/C(=C/c1ccc(OC)cc1)c1cc(OC)c(OC)c(OC)c1

From ChEMBL document CHEMBL1126297, “Synthesis and evaluation of analogues of (Z)-1-(4-methoxyphenyl)-2-(3,4,5-trimethoxyphenyl)ethene as potential cytotoxic and antimitotic agents” (J Med Chem, 1992)
